Data as given in ChEMBL document CHEMBL4406810, “Modifications on the Amino-3,5-dicyanopyridine Core To Obtain Multifaceted Adenosine Receptor Ligands with Antineuropathic Activity” (J Med Chem, 2019).
Activity calls are given as the source filed them.

Assays:
[1] = Half life in human plasma at 1 uM by LC-MS/MS analysis; type: ADME, cell-free
In short: (§1)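 Analyte spiked at 1 µM into human plasma or heparinized Sprague-Dawley male rat plasma (or PBS). Incubated at 37°C for 0, 30, 60, 120 min in triplicate. Internal standard added, centrifuged, dried, reconstituted. Quantified by LC-MS/MS (ESI negative, MRM) against a 0–1 µM calibration. Half-life from concentration-time profile.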

Adenosine receptor A2b = target: T1, Adenosine receptor A2b (Homo sapiens, UniProt P29275); experiment: Agonist activity at human A2B expressed in CHO cells assessed as stimulation of cAMP production by alphascreen assay; type: functional, cell-based
T1 sequence (P29275 whole entry): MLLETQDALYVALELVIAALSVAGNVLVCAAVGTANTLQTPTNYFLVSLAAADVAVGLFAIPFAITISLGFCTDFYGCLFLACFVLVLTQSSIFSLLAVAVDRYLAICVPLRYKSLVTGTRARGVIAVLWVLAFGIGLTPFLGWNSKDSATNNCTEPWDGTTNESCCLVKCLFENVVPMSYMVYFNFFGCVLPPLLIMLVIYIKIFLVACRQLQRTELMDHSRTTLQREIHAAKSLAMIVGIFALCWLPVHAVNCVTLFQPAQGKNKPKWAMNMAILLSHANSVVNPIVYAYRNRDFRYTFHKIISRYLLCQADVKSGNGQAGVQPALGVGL
In short: (§2)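 Compounds tested alone at final 1 nM to 1 µM. cAMP measured by AlphaScreen. Efficacy taken at 1 µM relative to NECA 1 µM (=100%). Four independent experiments in triplicate.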

Adenosine receptor A2a [2] = target: T2, Adenosine receptor A2a (Homo sapiens, UniProt P29274); experiment: Displacement of [3H]ZM241385 from human A2AR expressed in CHO cell membranes at 1 uM measured after 60 mins by scintillation counting method relative to control
T2 sequence (P29274 whole entry): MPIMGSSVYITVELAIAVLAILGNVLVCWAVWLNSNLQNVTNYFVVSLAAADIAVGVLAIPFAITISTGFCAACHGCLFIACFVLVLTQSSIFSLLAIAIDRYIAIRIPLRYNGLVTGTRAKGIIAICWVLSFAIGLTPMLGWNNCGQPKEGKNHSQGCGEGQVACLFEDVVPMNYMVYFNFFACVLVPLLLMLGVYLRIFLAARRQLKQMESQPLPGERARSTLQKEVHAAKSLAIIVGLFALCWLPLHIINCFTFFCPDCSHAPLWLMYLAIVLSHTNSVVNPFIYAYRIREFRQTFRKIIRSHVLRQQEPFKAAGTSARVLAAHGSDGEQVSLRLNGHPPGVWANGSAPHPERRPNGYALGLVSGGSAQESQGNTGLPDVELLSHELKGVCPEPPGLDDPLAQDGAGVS
In short: (§3)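 Nonspecific binding defined with 1 µM ZM241385. Filtered on GF/B, scintillation counted. Ki by Cheng–Prusoff. Percent inhibition at 1 µM. Four experiments in triplicate.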

Adenosine receptor A1 [3] = target: T3, Adenosine receptor A1 (Homo sapiens, UniProt P30542); experiment: Antagonist activity at human A1AR expressed in CHO cells assessed as suppression of CCPA-induced inhibition of forskolin-stimulated cAMP production by alphascreen assay; type: functional, cell-based
T3 sequence (P30542 whole entry): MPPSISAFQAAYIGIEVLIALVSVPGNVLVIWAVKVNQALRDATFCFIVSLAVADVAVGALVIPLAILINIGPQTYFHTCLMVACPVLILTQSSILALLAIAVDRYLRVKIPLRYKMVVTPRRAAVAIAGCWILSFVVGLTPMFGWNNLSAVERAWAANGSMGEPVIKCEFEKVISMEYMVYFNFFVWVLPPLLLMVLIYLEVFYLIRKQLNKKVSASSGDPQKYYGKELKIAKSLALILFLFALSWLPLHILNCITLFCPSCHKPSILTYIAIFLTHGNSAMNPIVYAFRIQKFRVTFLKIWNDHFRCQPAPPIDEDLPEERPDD
In short: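 hA1 CHO cells in HBSS with HEPES, Ro 20-1724 (phosphodiesterase inhibitor), BSA and adenosine deaminase. Forskolin 5 µM with CCPA 1 nM. […] AlphaScreen detection. IC50 and Emax by sigmoid fit. Four independent experiments in triplicate.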

CHO = experiment: Effect on cAMP level in wild-type CHO cells at 0.001 to 1 uM by alphascreen assay; type: functional, cell-based; conditions: Cricetulus griseus
In short: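 Compounds at 1 nM to 1 µM final concentrations. cAMP quantified with AlphaScreen kit. Four independent experiments, each in triplicate.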

Adenosine receptor A1 [4] = target: T3, Adenosine receptor A1; experiment: Displacement of [3H]DPCPX from human A1AR expressed in CHO cell membranes measured after 90 mins by scintillation counting method
In short: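 Nonspecific binding with 1 µM DPCPX. GF/B filtration and scintillation counting. Ki by Cheng–Prusoff. Inhibition % at 1 µM. Four experiments in triplicate.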

[5] = target: T4, Adenosine receptor A2b (Homo sapiens) (UniProt P29275); experiment: Agonist activity at human A2B expressed in CHO cells assessed as stimulation of cAMP production at 1 uM by alphascreen assay relative to NECA; type: functional, cell-based; in short: as §2
T4 sequence (whole entry): T1 sequence (P29275 whole entry)

[6] = target: T5, Adenosine receptor A3 (Homo sapiens) (UniProt P0DMS8); experiment: Displacement of [125I]ABMECA from human A3R expressed in CHO cell membranes at 1 uM measured after 120 mins by scintillation counting method relative to control
T5 sequence (whole entry): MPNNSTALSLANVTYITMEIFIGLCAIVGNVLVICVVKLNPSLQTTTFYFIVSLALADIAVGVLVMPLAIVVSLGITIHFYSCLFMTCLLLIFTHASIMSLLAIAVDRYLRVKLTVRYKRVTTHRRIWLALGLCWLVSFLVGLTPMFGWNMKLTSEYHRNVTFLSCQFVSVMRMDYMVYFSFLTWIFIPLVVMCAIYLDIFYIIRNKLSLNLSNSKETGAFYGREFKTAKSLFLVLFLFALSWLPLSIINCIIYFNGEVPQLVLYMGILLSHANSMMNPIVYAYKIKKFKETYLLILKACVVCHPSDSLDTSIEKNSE
In short: (§4)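 Nonspecific binding with 1 µM AB-MECA. GF/B filtration and counting. Ki via Cheng–Prusoff. Percent inhibition at 1 µM. Four experiments in triplicate.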

[7] = Half life in Sprague-Dawley rat plasma at 1 uM by LC-MS/MS analysis; type: ADME, cell-free; in short: as §1
Mus musculus = experiment: Antinociceptive activity in CD-1 albino mouse model of oxaliplatin-induced neuropathic pain assessed as increase in licking latency at 0.1 to 0.3 mg/kg, po treated on day 15 post oxaliplatin treatment and measured at 30 to 60 mins post dose by cold plate test; type: functional, organism-based
In short: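 Male CD-1 mice (22–25 g) given oxaliplatin 2.4 mg/kg i.p. in 5% glucose on days 1-2, 5-9 and 12-14. On day 15, single oral dose (test compounds in 1% CMC). Cold plate at 4 °C, latency to paw licking or lifting, 60 s cut-off, read 15–60 min post dose. 10 mice/group in two sets. ANOVA with Bonferroni.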

Adenosine receptor A1 [8] = target: T3, Adenosine receptor A1; experiment: Inverse agonist activity at human A1AR expressed in CHO cells assessed as increase in forskolin-stimulated cAMP production by alphascreen assay; type: functional, cell-based
In short: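 Compounds at 1 nM to 1 µM. cAMP rise measured by AlphaScreen. EC50 from sigmoid fit. Four independent experiments in triplicate.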

[9] = target: T6, Adenosine receptor A1 (Homo sapiens) (UniProt P30542); experiment: Inverse agonist activity at human A1AR expressed in CHO cells assessed as increase in forskolin-stimulated cAMP production by alphascreen assay relative to DPCPX; type: functional, cell-based
T6 sequence (whole entry): T3 sequence (P30542 whole entry)
In short: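 Compounds at 1 nM to 1 µM. cAMP rise measured by AlphaScreen. EC50 from sigmoid fit. […] Four independent experiments in triplicate.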

Adenosine receptor A3 = target: T7, Adenosine receptor A3 (Homo sapiens, UniProt P0DMS8); experiment: Displacement of [125I]ABMECA from human A3R expressed in CHO cell membranes measured after 120 mins by scintillation counting method; in short: as §4
T7 sequence (P0DMS8 whole entry): T5 sequence (whole entry)

Adenosine receptor A2a [10] = target: T2, Adenosine receptor A2a; experiment: Displacement of [3H]ZM241385 from human A2AR expressed in CHO cell membranes measured after 60 mins by scintillation counting method; in short: as §3
[11] = target: T4, Adenosine receptor A2b (Homo sapiens); experiment: Antagonist activity at human A2BR expressed in CHO cells assessed as inhibition of NECA-stimulated cAMP production at 1 uM by alphascreen assay relative to control; type: functional, cell-based
In short: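 Compounds added at 1 nM to 1 µM final, with percent inhibition read at 1 µM. AlphaScreen cAMP read-out. IC50 by sigmoid non-linear regression. Four independent experiments in triplicate.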

| EC50 (Adenosine receptor A2b) | IC50 (Adenosine receptor A1 [3]) | Ki (Adenosine receptor A1 [4]) | Efficacy [5] | inhibition [6] | Ki (Adenosine receptor A2a [10]) | Structure (SMILES) | Activity (CHO) | further results |
| --- | --- | --- | --- | --- | --- | --- | --- | --- |
|  |  |  |  |  |  | CCOC(=O)C(C)c1cccc(C(=O)c2ccccc2)c1 (stereo unspecified) |  | half-life at 1 µM [1]: 1.67 h |
| > 1000 nM | 118 nM | 89 nM | 4% | 30% |  | N#Cc1c(NC2CC2)nc(SCCO)c(C#N)c1-c1ccco1 | inactive | inhibition (Adenosine receptor A2a [2]): 30% |
|  |  |  |  |  |  | CCOC(=O)[C@H](CCc1ccccc1)N[C@@H](C)C(=O)N1CCC[C@H]1C(=O)O |  | half-life at 1 µM [7]: 0.367 h |
| > 1000 nM |  | 4.12 nM | 1% |  | 581 nM | N#Cc1c(N)nc(SCc2cccc(C(=O)O)c2)c(C#N)c1-c1ccco1 | inactive | Activity (Mus musculus): Active; EC50 (Adenosine receptor A1 [8]): 8.92 nM; Emax [9]: 45%; Ki (Adenosine receptor A3): 611 nM; inhibition [11]: 12% |
| > 1000 nM | 76 nM | 65 nM | 3% | 14% | 461 nM | N#Cc1c(NCc2ccccc2)nc(SCCO)c(C#N)c1-c1ccco1 | inactive |  |
